Shown are actives, neighbours in structure and some others; about 1% of the full set was active somewhere.
PKA-R1A activ: activators of PKA-R1A holoenzyme, primary screen, biochemical, fluorescence polarization, Cy5-IP20, bovine R1A, mouse PKAc | cAMP-dependent protein kinase type I-alpha regulatory subunit (Bos taurus) + … | activation, % at 11.4 µM | AID 504707, 2011 | PKA-R1A dissociation; scaled: DMSO 0%, 113 µM cGMP 100% | 340,000 compounds, 0.083% hits;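 active means percent activation above the mean of all tested compounds plus 3 SD, cut at about 19% in these data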;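 further: higher means more PKAc released from R1A so a rise in polarization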
DDE Tn7 FP inh: inhibitors of Tn7 peptide binding to fibrin DD(E), primary screen, biochemical, fluorescence polarization, human fibrin, Tn7 probe | Fibrinogen beta chain (Homo sapiens), P02675 | AID 720508, 2013 | 370,000 compounds, 0.13% hits | FP displacement of FITC-Tn7 peptide from fibrin DD(E); 0% = median of compound wells per plate | inhibition, % at 8.3 µM;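 active means inhibition above the mean of compounds falling within the control limits plus 3 SD of them, cut at about 14% in these data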;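 further: 0% = plate median of compound wells and 100% = 10 µM Aha-Tn7 peptide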
Target sequence (P02675 whole entry, looked up): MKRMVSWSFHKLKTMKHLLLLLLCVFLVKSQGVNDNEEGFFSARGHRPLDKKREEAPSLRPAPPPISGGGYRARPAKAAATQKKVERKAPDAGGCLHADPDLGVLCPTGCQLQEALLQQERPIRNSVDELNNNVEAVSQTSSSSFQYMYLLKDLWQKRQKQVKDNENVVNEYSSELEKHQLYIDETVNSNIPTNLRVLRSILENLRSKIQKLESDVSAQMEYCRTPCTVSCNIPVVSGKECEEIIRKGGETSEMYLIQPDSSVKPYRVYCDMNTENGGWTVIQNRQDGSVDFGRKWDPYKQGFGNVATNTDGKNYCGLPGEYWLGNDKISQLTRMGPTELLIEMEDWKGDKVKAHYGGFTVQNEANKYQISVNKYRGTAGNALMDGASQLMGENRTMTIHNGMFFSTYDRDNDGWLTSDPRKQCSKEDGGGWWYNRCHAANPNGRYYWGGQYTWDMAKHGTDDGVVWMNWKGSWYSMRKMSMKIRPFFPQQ
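System: human fibrin DD(E); quantity: Fibrin-DD(E) at 2 µM final; also added: fluorescent Tn7 probe at 0.1 µM; compound dosing: single nominal test concentration of 8.3 µM per compound; schedule: 10 min preincubation, 3 h with tracer, room temperature; detection: fluorescence polarization of the labelled Tn7 tracer; repeats: one replicate per compound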
PKA-R2B activ: activators of PKA-R2B holoenzyme, primary screen, biochemical, fluorescence polarization, Cy5-IP20, human; PKA-R2B holoenzyme dissociation; R2B truncated from residue 108, S112A mutant; 0% DMSO only, 100% 113 µM cGMP; activation, % at 11.4 µM; 340,000 compounds, 0.079% hits; AID 504700, 2011;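 active means activation above a cutoff set at the mean over all compounds plus 3 SD, cut at about 18% in these data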;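 further: higher means more holoenzyme dissociation and a rise in polarization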
Tn6 DDE FP: inhibitors of Tn6 peptide binding to fibrin DD(E), primary screen, biochemical, fluorescence polarization, human fibrin, Tn6 probe | 370,000 compounds, 0.21% hits | inhibition, % at 8.3 µM | Fibrin DD(E) TRITC-Tn6 fluorescence polarization displacement | AID 720509, 2013;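 active means inhibition above a per-campaign cutoff: mean of compounds within control limits plus 3 SD, cut at about 15% in these data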;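 further: 0% = median of all compound wells on the plate and 100% = blocking peptide control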
Neddylation inh: inhibitors of cullin neddylation, primary screen, biochemical, TR-FRET, uHTS, NAE and Ubc12; AID 651699, 2012; 360,000 compounds, 0.58% hits; NEDD8-conjugating enzyme Ubc12 (Homo sapiens) + NEDD8-activating enzyme E1 regulatory …; inhibition, % at 25 µM; in the data active means inhibition above about 36%
Neddyl conf: blockade of NEDD8 conjugation to cullin – biochemical, TR-FRET, single concentration, confirmation; shares compounds with Neddylation inh; TR-FRET cullin neddylation biochemical assay; calls only at 25 µM; 1,800 compounds, 13% hits; in the data active means inhibition above about 40%;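 further: neddylation substrate is the cullin 1 ring ligase complex with SKP2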
* = called active by the depositor.

Screening COc1ccc(/C=c2\s/c(=C(/C#N)C(=O)NCc3ccco3)n(-c3ccccc3)c2=O)cc1 returned PKA-R1A activ 4.5, DDE Tn7 FP inh -4.2, PKA-R2B activ 6.8, Tn6 DDE FP -4.9, Neddylation inh 47.2* and Neddyl conf inactive.
Cc1ccc(-n2[nH]c(C)c(/C=N/NC(=O)c3ccc(O)cc3O)c2=O)cc1 was read as PKA-R1A activ 7.6 and PKA-R2B activ -0.8.
Screening CCCCNC(=O)Cn1c(=O)oc2cc(S(=O)(=O)N3CC(C)CC(C)C3)ccc21 (stereo unspecified) returned PKA-R1A activ 4.6, DDE Tn7 FP inh 9.0, PKA-R2B activ -7.2, Tn6 DDE FP 6.3 and Neddylation inh -0.2.
Screening COC(=O)C1C(O)=C(C=Nc2cccc3ccccc23)C(=O)CC1(C)C (stereo unspecified) returned PKA-R1A activ -6.2, DDE Tn7 FP inh 2.7, PKA-R2B activ -16.5, Tn6 DDE FP 8.3, Neddylation inh 40.5* and Neddyl conf active.
`CC(C)(C)c1ccc(/C=C2\CCn3c2nc2cc(C(=O)O)ccc2c3=O)cc1` gave PKA-R1A activ -5.5, PKA-R2B activ -6.0, Neddylation inh 45.5* and Neddyl conf active.
Cc1ccc(NC(=O)OCCCN2C(=O)CCC23CCC(C)CC3)cc1 (stereo unspecified) was read as DDE Tn7 FP inh 8.7 and Tn6 DDE FP -5.4.
`COc1ccccc1-n1c(C)cc(/C=C2/C(=N)N3C(=NC2=O)SN=C3S(C)(=O)=O)c1C` gave PKA-R1A activ -9.0, DDE Tn7 FP inh 4.9, PKA-R2B activ -14.2, Tn6 DDE FP -2.4 and Neddylation inh 59.1*.
For CC(=O)c1ccc(-c2ccc(C(=O)NCC(c3ccc(F)cc3)N3CCOCC3)o2)cc1 (stereo unspecified) the results were PKA-R1A activ 4.0, DDE Tn7 FP inh 2.0, PKA-R2B activ -8.9, Tn6 DDE FP -10.4, Neddylation inh 57.4* and Neddyl conf active.
For CCCC1CCC2(CC1)CCC2OC(=O)Nc1ccc2c(c1)OCO2 (stereo unspecified) the results were DDE Tn7 FP inh -6.6 and Tn6 DDE FP -0.4.
COc1ccc(S(=O)(=O)N(Cc2ccccc2)c2ccccc2C(=O)Nc2ccccc2C(=O)NCc2ccco2)cc1 was read as PKA-R1A activ 1.9, DDE Tn7 FP inh -2.4, PKA-R2B activ 3.5, Tn6 DDE FP 2.2 and Neddylation inh 19.0.
`O=C(Nc1nc2cc3c(cc2s1)OCCO3)c1ccco1` gave PKA-R1A activ -15.9, DDE Tn7 FP inh -2.9, PKA-R2B activ -1.2, Tn6 DDE FP -4.0 and Neddylation inh 43.2*.
Screening COCCn1nnnc1C(c1cc2cc(OC)c(OC)cc2[nH]c1=O)N1CCN(c2ccc(O)cc2)CC1 (stereo unspecified) returned PKA-R1A activ -10.3, DDE Tn7 FP inh -3.1, PKA-R2B activ -8.3, Tn6 DDE FP -0.6, Neddylation inh 42.2* and Neddyl conf inactive.
For CN(C)c1ccc(/C=C/c2c([N+](=O)[O-])c(=O)n(C)c(=O)n2C)cc1 the results were PKA-R1A activ -5.1, DDE Tn7 FP inh 1.1, PKA-R2B activ -6.1, Tn6 DDE FP 3.6, Neddylation inh 43.6* and Neddyl conf inactive.
COc1ccc(-c2csc(N3CCN(c4cc5c(cc4Cl)nc(-c4ccncc4)n5CCOCCO)CC3)n2)cc1 was read as PKA-R1A activ 1.2, DDE Tn7 FP inh -0.4, PKA-R2B activ 8.6, Tn6 DDE FP 3.4, Neddylation inh 41.5* and Neddyl conf inactive.
COc1ccc(S(=O)(=O)Nc2ccccc2C(=O)NCc2ccco2)cc1 was read as PKA-R1A activ 4.6, DDE Tn7 FP inh -5.4, PKA-R2B activ 5.3, Tn6 DDE FP -1.2, Neddylation inh 39.6* and Neddyl conf active.
For Nc1[nH]c(C(=O)c2ccccc2)c(-c2ccc(O)cc2)c1C(=O)NCCc1c[nH]c2ccccc12 the results were DDE Tn7 FP inh -3.7 and Tn6 DDE FP -2.6.
COCCCNC(=O)C(C)N1c2cccc3cccc(c23)S1(=O)=O (stereo unspecified) was read as PKA-R1A activ 2.6, DDE Tn7 FP inh -3.7, PKA-R2B activ 1.0, Tn6 DDE FP -5.5, Neddylation inh 41.8* and Neddyl conf inactive.
Screening CCCc1nc2c(C)cc(Br)cn2c1Cc1cccc(Cl)c1 returned DDE Tn7 FP inh 3.2 and Tn6 DDE FP -1.1.
O=C(N/N=C/c1sc(N2CCOCC2)nc1-c1ccccc1)c1ccccc1Cl was read as PKA-R1A activ 7.0, DDE Tn7 FP inh -3.9, PKA-R2B activ 7.9 and Tn6 DDE FP 1.4.
`CC(C)(C)NC(=O)CN(C(=O)C1(C)CC(=O)N=C2C=CC=CN21)C1CCCC1` (stereo unspecified) gave PKA-R1A activ 0.1, DDE Tn7 FP inh 3.9, PKA-R2B activ 2.5 and Tn6 DDE FP 3.4.
For Cc1ccccc1N=Nc1c(N)[nH]n(-c2ccccc2)c1=O the results were DDE Tn7 FP inh 3.2 and Tn6 DDE FP 1.3.
For CC(NC(=O)C1=CC=CN2CCS(=O)(=O)N=C12)c1ccc(Cl)c(Cl)c1 (stereo unspecified) the results were PKA-R1A activ -6.1, DDE Tn7 FP inh 2.0, PKA-R2B activ -0.9, Tn6 DDE FP -2.4, Neddylation inh 43.6* and Neddyl conf active.
For Cc1c(OC(C)C(=O)NCC2CCC(C(=O)O)CC2)ccc2c3c(c(=O)oc12)CCCC3 (stereo unspecified) the results were PKA-R1A activ -14.9, DDE Tn7 FP inh 10.8, PKA-R2B activ 7.6, Tn6 DDE FP 7.1, Neddylation inh 55.2* and Neddyl conf inactive.
For COc1ccccc1NS(=O)(=O)c1ccc(OC)c(OC)c1 the results were PKA-R1A activ 3.1, DDE Tn7 FP inh -6.4, PKA-R2B activ -4.5, Tn6 DDE FP -4.5 and Neddylation inh 1.1.
For COc1ccc(CNC(=O)C[C@H]2C[C@H](C(=O)N3CCCCC3)[C@@]3(C)c4[nH]c5cc(CCC(=O)N(C)C)ccc5c4CCN3C2=O)cc1OC the results were PKA-R1A activ -6.9, DDE Tn7 FP inh 7.3, PKA-R2B activ 4.2, Tn6 DDE FP 15.8* and Neddylation inh 2.2.
`COc1cc2[nH]c3c(c2cc1OC)CCN1CCCC[C@@H]31` gave PKA-R1A activ -7.1, DDE Tn7 FP inh -4.6, PKA-R2B activ -3.8, Tn6 DDE FP -6.1, Neddylation inh 48.5* and Neddyl conf inactive.

Screens deposited in PubChem by several laboratories.
